Experimental data reported in ChEMBL document CHEMBL1136324, “The total synthesis of an aurone isolated from Uvaria hamiltonii: aurones and flavones as anticancer agents” (Bioorg Med Chem Lett, 2003).

Legend:
Tubulin alpha chain = Tubulin alpha chain (Sus scrofa, UniProt P02550); experiment: Concentration that cause a 50% inhibition in tubulin assembly as measured by an increase in turbidity using microtubule assembly assay
K562 [1] = experiment: Inhibitory activity against K562 human chronic myelogenous leukemia cell line using MTT assay after 5 days incubation of the compound; format: functional, cell-based; conditions: K562, 120 h
Outline: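 K562 cells exposed to drug for 5 days at 37 °C; growth read by MTT assay. IC50 taken as concentration giving 50% inhibition of cell growth.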

K562 [2] = experiment: Effect on G2/M phase of the cell cycle by flow cytometry; format: functional, Homo sapiens
Outline: (§1)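 Cell-cycle phase distribution measured by flow cytometry in drug-treated cells, compared with untreated control.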

K562 [3] = experiment: Effect on G0-G1 phase of the cell cycle by flow cytometry; format: functional, Homo sapiens; outline: as §1
K562 [4] = experiment: Effect on S phase of the cell cycle by flow cytometry; format: functional, Homo sapiens; outline: as §1
Tubulin = Tubulin (Sus scrofa, UniProt P02554+P02550); experiment: Ability to inhibit the binding of [3H]colchicine to porcine tubulin; format: protein assay

Tubulin alpha chain, sequence (P02550 whole entry, looked up): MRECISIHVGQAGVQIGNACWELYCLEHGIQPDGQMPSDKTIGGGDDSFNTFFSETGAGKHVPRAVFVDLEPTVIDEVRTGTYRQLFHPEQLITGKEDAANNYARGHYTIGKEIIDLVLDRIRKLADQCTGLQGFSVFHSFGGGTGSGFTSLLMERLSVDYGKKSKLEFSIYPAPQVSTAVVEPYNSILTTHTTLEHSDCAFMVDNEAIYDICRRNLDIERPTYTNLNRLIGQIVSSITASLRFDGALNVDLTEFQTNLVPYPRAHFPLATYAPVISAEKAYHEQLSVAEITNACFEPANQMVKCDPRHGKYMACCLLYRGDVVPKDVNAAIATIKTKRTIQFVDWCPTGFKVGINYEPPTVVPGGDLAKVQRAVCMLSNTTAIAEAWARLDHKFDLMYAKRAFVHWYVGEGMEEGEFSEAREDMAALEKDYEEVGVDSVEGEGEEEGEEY

| Compound | IC50 (Tubulin alpha chain) | IC50 (K562 [1]) | Activity (K562 [2]) | Activity (K562 [3]) | Activity (K562 [4]) | IC50 (Tubulin) |
| --- | --- | --- | --- | --- | --- | --- |
| COc1ccc(/C=C2\Oc3cc(OC)c(OC)c(OC)c3C2=O)cc1O | > 50 µM | 18 µM | – | – | – | – |
| COc1cc2c(c(OC)c1OC)O/C(=C\c1cc(F)c(OC)c(F)c1)C2=O | – | 0.15 µM | – | – | – | – |
| COc1cc2c(c(OC)c1OC)C(=O)/C(=C/c1cc(F)c(OC)c(F)c1)O2 | – | > 50 µM | – | – | – | – |
| COc1ccc(-c2cc(=O)c3cc(OC)c(OC)c(OC)c3o2)cc1F | > 50 µM | 0.59 µM | – | – | – | – |
| COc1ccc(-c2cc(=O)c3cc(OC)c(OC)c(OC)c3o2)cc1O | 25 µM | 0.04 µM | 38 | 52 | 11 | 40 µM |
| COc1cc2c(c(OC)c1OC)O/C(=C\c1ccc(O)c(O)c1)C2=O | > 50 µM | 9.7 µM | 39 | 45 | 16 | – |
| COc1cc2c(c(OC)c1OC)C(=O)/C(=C/c1ccc(O)c(O)c1)O2 | > 50 µM | 12 µM | 25 | 57 | 18 | – |
| COc1ccc(/C=C2\Oc3c(cc(OC)c(OC)c3OC)C2=O)cc1 | – | 0.15 µM | – | – | – | – |
| COc1ccc(-c2cc(=O)c3c(OC)c(OC)c(OC)cc3o2)cc1O | > 50 µM | 22 µM | – | – | – | – |
| COc1ccc(/C=C2\Oc3c(cc(OC)c(OC)c3OC)C2=O)cc1F | > 50 µM | 0.11 µM | 77 | 12 | 11 | – |
| COc1ccc(/C=C2\Oc3cc(OC)c(OC)c(OC)c3C2=O)cc1 | – | > 50 µM | – | – | – | – |
| COc1ccc(-c2cc(=O)c3cc(OC)c(OC)c(OC)c3o2)cc1 | – | 0.83 µM | – | – | – | – |
| COc1ccc(/C=C2\Oc3cc(OC)c(OC)c(OC)c3C2=O)cc1F | > 50 µM | > 50 µM | – | – | – | – |
| COc1ccc(/C=C2\Oc3c(cc(OC)c(OC)c3OC)C2=O)cc1O | 22 µM | 0.05 µM | 69 | 17 | 14 | 60 µM |
| COc1ccc(-c2cc(=O)c3c(OC)c(OC)c(OC)cc3o2)cc1F | > 50 µM | > 50 µM | – | – | – | – |
| COc1ccc(-c2cc(=O)c3c(OC)c(OC)c(OC)cc3o2)cc1 | – | 42 µM | – | – | – | – |
| COc1ccc(/C=C(\C)C(=O)c2cc(OC)c(OC)c(OC)c2)cc1O | 0.5 µM | 0.0002 µM | 83 | 10 | 7 | – |
